Laboratory results published in ChEMBL document CHEMBL1132920, “Syntheses of (R)- and (S)-2- and 6-fluoronorepinephrine and (R)- and (S)-2- and 6-fluoroepinephrine: effect of stereochemistry on fluorine-induced adrenergic selectivities” (J Med Chem, 2000).

Assays:
[1] = target: Beta-1 adrenergic receptor (Rattus norvegicus, UniProt P18090); assay: Binding of [3H]dihydroalprenolol to beta-1 adrenergic receptor of rat cerebral cortical membranes; format: cell membranes, Membrane
In short: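 Competition assay measuring displacement of specific [3H]dihydroalprenolol binding from rat cerebral cortical membranes to give beta-1 adrenergic receptor affinity.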

[2] = target: T1, Adrenergic receptor alpha-2 (Rattus norvegicus, UniProt P22086+P19328+P22909); assay: Binding of [3H]clonidine to alpha-2-adrenergic receptor of rat cerebral cortical membranes; format: cell membranes, Membrane
T1 sequence (P22086 whole entry): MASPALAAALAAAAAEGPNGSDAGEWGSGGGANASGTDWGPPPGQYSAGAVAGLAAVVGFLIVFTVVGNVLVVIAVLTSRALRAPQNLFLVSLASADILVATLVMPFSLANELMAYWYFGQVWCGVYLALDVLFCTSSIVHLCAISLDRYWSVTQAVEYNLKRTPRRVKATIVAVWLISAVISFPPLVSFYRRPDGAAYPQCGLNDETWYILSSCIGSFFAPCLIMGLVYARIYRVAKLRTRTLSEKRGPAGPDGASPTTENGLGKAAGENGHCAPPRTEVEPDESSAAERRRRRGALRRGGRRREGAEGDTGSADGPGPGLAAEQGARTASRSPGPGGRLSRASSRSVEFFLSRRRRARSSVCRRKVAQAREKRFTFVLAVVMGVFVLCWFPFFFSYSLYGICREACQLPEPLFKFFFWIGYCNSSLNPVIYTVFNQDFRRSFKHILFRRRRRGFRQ
T1 sequence (P19328 whole entry): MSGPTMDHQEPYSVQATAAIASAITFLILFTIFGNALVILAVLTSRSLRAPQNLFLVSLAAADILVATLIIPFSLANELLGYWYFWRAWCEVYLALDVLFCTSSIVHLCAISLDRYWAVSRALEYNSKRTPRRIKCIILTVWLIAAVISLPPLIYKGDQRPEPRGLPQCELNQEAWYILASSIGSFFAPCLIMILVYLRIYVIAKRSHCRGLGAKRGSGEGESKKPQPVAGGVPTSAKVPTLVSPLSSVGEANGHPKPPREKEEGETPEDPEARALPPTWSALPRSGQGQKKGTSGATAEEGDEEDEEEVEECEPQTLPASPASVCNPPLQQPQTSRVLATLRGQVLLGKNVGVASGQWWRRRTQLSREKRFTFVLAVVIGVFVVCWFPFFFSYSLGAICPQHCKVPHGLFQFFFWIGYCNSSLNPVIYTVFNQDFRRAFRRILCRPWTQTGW
T1 sequence (P22909 whole entry): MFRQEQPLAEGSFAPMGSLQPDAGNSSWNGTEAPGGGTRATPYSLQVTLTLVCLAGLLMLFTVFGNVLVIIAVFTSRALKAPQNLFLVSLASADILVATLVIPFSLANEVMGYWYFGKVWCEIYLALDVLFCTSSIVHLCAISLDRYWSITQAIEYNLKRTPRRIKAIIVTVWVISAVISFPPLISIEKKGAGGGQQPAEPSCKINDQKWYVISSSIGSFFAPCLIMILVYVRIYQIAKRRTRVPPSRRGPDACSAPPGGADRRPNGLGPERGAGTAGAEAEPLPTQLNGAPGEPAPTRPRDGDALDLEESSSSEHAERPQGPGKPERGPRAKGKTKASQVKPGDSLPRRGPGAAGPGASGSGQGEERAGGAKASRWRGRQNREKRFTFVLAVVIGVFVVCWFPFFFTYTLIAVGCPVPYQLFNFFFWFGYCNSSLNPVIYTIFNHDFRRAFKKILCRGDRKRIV

[3] = target: T2, Adrenergic receptor alpha-1 (Rattus norvegicus, UniProt P15823+P23944+P43140); assay: Binding of [3H]prazosin to alpha-1 adrenergic receptor of rat cerebral cortical membranes; format: cell membranes, Membrane
T2 sequence (P15823 whole entry): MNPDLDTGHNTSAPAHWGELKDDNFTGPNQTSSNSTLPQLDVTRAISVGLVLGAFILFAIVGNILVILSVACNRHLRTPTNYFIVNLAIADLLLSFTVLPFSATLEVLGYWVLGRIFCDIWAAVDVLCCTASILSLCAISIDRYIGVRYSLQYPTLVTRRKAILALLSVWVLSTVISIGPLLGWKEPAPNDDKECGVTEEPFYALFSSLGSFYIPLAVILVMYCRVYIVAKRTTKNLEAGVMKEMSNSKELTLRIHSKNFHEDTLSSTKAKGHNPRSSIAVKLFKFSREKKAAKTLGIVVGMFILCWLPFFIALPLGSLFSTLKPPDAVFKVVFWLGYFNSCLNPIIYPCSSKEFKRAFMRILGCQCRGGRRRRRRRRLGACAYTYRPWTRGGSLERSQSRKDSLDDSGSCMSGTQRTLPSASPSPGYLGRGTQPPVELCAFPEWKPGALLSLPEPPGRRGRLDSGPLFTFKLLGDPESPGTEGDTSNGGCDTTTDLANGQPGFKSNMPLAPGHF
T2 sequence (P23944 whole entry): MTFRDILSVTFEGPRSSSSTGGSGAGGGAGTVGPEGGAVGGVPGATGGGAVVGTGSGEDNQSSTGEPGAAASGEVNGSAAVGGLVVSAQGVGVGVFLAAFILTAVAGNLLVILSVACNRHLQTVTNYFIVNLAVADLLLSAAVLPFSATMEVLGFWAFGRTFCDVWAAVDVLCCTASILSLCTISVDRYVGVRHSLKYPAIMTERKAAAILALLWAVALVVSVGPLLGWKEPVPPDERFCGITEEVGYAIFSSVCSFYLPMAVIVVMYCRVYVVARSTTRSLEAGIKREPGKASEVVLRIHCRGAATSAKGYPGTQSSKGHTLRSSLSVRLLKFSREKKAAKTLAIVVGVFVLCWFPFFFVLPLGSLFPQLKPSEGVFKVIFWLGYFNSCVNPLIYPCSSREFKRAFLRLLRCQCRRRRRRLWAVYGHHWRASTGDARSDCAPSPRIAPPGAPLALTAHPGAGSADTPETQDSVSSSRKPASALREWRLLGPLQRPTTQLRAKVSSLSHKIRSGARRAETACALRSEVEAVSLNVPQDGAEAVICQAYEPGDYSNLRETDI
T2 sequence (P43140 whole entry): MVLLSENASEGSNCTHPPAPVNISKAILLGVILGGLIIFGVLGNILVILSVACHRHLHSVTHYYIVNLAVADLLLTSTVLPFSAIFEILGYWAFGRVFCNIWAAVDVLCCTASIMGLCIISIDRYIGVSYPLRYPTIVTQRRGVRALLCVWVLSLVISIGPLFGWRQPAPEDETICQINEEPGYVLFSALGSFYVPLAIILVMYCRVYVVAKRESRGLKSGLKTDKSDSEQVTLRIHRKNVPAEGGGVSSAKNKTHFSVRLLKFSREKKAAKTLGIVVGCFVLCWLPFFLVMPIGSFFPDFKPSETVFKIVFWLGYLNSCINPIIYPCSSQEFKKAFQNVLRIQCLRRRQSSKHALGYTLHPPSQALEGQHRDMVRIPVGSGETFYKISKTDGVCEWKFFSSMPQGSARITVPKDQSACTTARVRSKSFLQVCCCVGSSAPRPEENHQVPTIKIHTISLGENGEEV
In short: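 Affinity at alpha-1 adrenergic receptors measured as inhibition of specific [3H]prazosin binding to rat cerebral cortical membranes.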

[4] = target: Adrenergic receptor alpha-1 (Rattus norvegicus) (UniProt P15823+P23944+P43140); assay: Binding of [3H]prazosin to alpha-1 adrenergic receptor of rat cerebral cortical membranes at 100 uM; format: cell membranes; settings: Membrane

Beta-1 adrenergic receptor, sequence (P18090 whole entry): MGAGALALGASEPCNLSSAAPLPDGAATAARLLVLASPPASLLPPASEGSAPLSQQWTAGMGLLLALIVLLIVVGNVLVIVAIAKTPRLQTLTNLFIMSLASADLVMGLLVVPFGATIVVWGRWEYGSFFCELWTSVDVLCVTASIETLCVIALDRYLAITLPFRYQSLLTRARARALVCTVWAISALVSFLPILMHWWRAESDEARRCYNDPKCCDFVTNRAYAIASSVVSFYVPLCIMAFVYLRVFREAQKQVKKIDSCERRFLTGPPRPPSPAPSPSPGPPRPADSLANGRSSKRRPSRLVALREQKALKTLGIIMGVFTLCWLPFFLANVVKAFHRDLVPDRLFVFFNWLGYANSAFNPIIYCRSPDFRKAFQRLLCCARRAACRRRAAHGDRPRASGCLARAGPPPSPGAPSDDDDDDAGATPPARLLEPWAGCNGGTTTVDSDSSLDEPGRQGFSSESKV

Compound | Ki [1] [µM] | Ki [2] [µM] | Ki [3] | inhibition [4] [%]
CNC[C@H](O)c1cc(O)c(O)cc1F | ~100 | 0.013 | – | –
CNCC(O)c1cc(O)c(O)cc1F (racemic) | ~140 | 0.014 | – | –
NC[C@@H](O)c1cc(O)c(O)cc1F | – | – | ~ 12 uM | –
NC[C@@H](O)c1ccc(O)c(O)c1F | – | 0.32 | – | 12
NCC(O)c1ccc(O)c(O)c1F (racemic) | – | 0.6 | ~ 50 uM | –
CNC[C@@H](O)c1ccc(O)c(O)c1 [L-ADRENALINE] | 13 | – | – | –
CNC[C@@H](O)c1cc(O)c(O)cc1F | ~400 | 0.078 | – | –
NC[C@H](O)c1cc(O)c(O)cc1F | – | – | 3.7 µM | –
CNC[C@@H](O)c1ccc(O)c(O)c1F | – | 0.053 | ~ 40 uM | –
CNC[C@H](O)c1ccc(O)c(O)c1F | – | 0.067 | – | –
NCCc1cc(O)c(O)cc1F | 41 | 0.04 | 6 µM | –
CNC[C@H](O)c1ccc(O)c(O)c1 (racemic) [EPINEPHRINE] | 2.1 | – | – | –
CNCC(O)c1ccc(O)c(O)c1F (racemic) | – | 0.06 | – | –
NCC(O)c1cc(O)c(O)cc1F (racemic) | – | – | – | 20
NCCc1ccc(O)c(O)c1 [DOPAMINE] | – | 0.058 | 14 µM | –
NCCc1ccc(O)c(O)c1F | 19 | 0.12 | 16 µM | –
NCC(O)c1ccc(O)c(O)c1 (single isomer, unassigned) | – | – | – | 18
NC[C@H](O)c1ccc(O)c(O)c1F | – | 0.55 | ~ 25 uM | –
